High-throughput results deposited in PubChem BioAssay by several laboratories.
A selection: hits, their analogues and other compounds. The true share with any hit is near 2.7%.
PP1 inh – PP1-alpha phosphatase inhibitors, primary screen, counter-screen for PP5 inhibitor project, biochemical, fluorescence, OMFP substrate, single point | Serine/threonine-protein phosphatase PP1-alpha catalytic subunit (Homo sapiens), P62136 | purified PP1alpha | inhibition, % at 6.7 µM | 0.9% of 320,000 active | AID 2235, 2010;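 active = inhibition above the mean inhibition of all tested compounds plus 3 SD, computed separately for each screening campaign, cut at about 15% in these data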
TPT1 inh – Candida albicans TPT1 enzyme inhibitors, primary screen, biochemical, fluorescence polarization; inhibition, % at 5 µM; 0.81% of 300,000 active; tRNA 2'-phosphotransferase TPT1 (Candida albicans SC5314); recombinant caTPT1, FP RNA substrate dephosphorylation;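 active = inhibition above the mean of all tested compounds plus 3 SD, set per screening campaign, cut at about 24% in these data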;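 note: plate controls were DMSO alone for no effect and ferristatin control at 100 nM for full effect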
NadD block – inhibitors of S. aureus NadD, primary screen, biochemical, colorimetric, uHTS. purified NadD enzyme, colorimetric absorbance read-out. inhibition, % at 20 µM. Nicotinate-nucleotide adenylyltransferase NadD (Staphylococcus aureus N315). AID 602399, 2012. 0.78% of 360,000 active; in the data active = inhibition above about 26%
Rpn11 inh – Rpn11 (PSMD14) deubiquitinase inhibitors, primary screen, biochemical, fluorescence polarization, uHTS | inhibition, % at 20 µM | 0.59% of 360,000 active | human 26S proteasome, Ub4-pepOG fluorescence polarization; 20S core pre-blocked with epoxomicin | 26S proteasome non-ATPase regulatory subunit 14 (Homo sapiens), O00487;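 active = inhibition at 20 µM, scaled to each plate's controls, above about 33%, limit read from the data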
Target sequence (O00487 whole entry, looked up): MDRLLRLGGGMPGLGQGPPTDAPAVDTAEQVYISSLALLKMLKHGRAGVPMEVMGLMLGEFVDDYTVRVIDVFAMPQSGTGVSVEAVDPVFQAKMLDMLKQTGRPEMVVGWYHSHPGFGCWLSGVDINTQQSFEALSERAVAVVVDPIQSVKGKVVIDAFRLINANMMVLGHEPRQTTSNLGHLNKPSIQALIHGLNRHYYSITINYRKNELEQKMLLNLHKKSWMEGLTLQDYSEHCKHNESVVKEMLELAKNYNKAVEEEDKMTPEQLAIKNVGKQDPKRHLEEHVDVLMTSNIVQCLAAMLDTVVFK
CSN inh – inhibitors of CSN-mediated cullin deneddylation, primary screen, biochemical, fluorescence polarization, uHTS; COP9 signalosome complex subunit 5 (Homo sapiens), Q92905; Purified CSN, SCF-Nedd8-OG deneddylation; inhibition, % at 12.5 µM; 0.38% of 360,000 active; AID 651999, 2013;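 active = pattern-corrected inhibition above about 35%, with an unprinted fluorescence ratio check between 0.5 and 1.5, limit read from the data, passing the limit was not always enough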;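 note: 0% = enzyme with substrate and 100% = substrate without enzyme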
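Schedule: reaction 90 min, room temperature / Assay system: HEK293T-derived human Csn5 enzyme / Input: Csn5 at 0.24 nM final / Measure: inhibition of Csn5 cleavage, % / Control set: substrate-only high control, full reaction low control / Technique: fluorescence polarization of the substrate / Buffer or medium: Tris/NaCl/DTT buffer, pH 7.5 / Reagent: SCFSkp2-Nedd8OG substrate at 10 nM final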
HNF4A DNA FP – change in binding of human HNF4A to DNA, primary screen, biochemical, fluorescence polarization, FITC-DNA; 1 h; activity change, % at 10 µM; Hepatocyte nuclear factor 4-alpha (Homo sapiens), P41235; AID 1224865, 2016; 0.3% of 360,000 active; in the data active = activity change above about 30%, passing the limit was not always enough
Rpn11 inh conf – Rpn11 (PSMD14) deubiquitinase inhibitors, confirmation, biochemical, fluorescence polarization, single concentration | shares compounds with Rpn11 inh | purified human 26S proteasome, Ub4-pepOG fluorescence polarization; proteasome pretreated with epoxomicin | inhibition, % at 20 µM | 29% of 1,900 active | AID 602318, 2012
MMP-2 inh – MMP-2 enzyme inhibition, confirmation, counter-screen for RPN11 inhibitor project, biochemical, fluorescence, single concentration; shares compounds with Rpn11 inh; recombinant MMP-2, FRET peptide cleavage fluorescence; inhibition, % at 20 µM; 4% of 1,900 active; AID 602330, 2012;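 note: human MMP-2 activated beforehand with APMA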
Thrombin inh – bovine thrombin protease inhibition, confirmation, counter-screen for Rpn11 inhibitor project, biochemical, fluorescence polarization, single concentration; shares compounds with Rpn11 inh; bovine thrombin cleavage of Ub4-pepOG; inhibition, % at 20 µM; 13% of 1,900 active; AID 602333, 2012;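 active = mean inhibition at least 40% at 20 µM, or signal 3 deviations below plate average, so some actives read negative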;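 note: plate controls were thrombin with DMSO for no effect and buffer wells lacking thrombin for full effect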
* marks the source's active call; other numbers are inactive results; . = not tested or not shown; + = active, no number. Cut-off read from the data, not from the text of the source, unless noted: active = inhibition above about 40%; inactive = the rest.

SMILES	PP1 inh	TPT1 inh	NadD block	Rpn11 inh	CSN inh	HNF4A DNA FP	Rpn11 inh conf	MMP-2 inh	Thrombin inh
O=C1C2C3CCC(O3)C2C(=O)N1c1cccc(O)c1 (centres undefined)	1.7	-3.1	3.5	6.5	1.9	-1.0	.	.	.
CN(C)c1ccc(/C=N/NC(=O)c2nnn(-c3nonc3N)c2COc2ccc(F)cc2)cc1	-0.3	-2.1	17.3	137.7*	5.0	-5.2	-15.0	-37.8	-21.5
CCCC(C)NC(=O)CN1C(=O)c2cccc3cccc1c23 (centres undefined)	-3.1	-3.5	1.8	-4.2	-1.3	3.6	.	.	.
CCOC(=O)c1c(C)[nH]c(C(=O)OCC(=O)N(CC(C)C)c2c(N)n(Cc3ccccc3)c(=O)[nH]c2=O)c1C	-1.6	14.7	14.7	60.2*	11.6	18.5	103.8*	-1.0	68.5*
N#CC(C(=O)NCCc1ccccc1)c1nc2ccccc2nc1N1CCCCC1 (centres undefined)	0.6	-0.3	-4.1	102.1*	2.9	11.1	-81.2	-67.9	-79.4
O=C(c1ccccc1)N(NC(=O)C(O)(c1ccccc1)c1ccccc1)c1cccc(F)c1	-1.1	-1.0	2.0	4.6	-11.3	-1.9	.	.	.
O=C(CSc1nnc(C2CC2)n1-c1ccccc1)N1CCNC1=O	-4.1	.	-10.0	-1.3	-1.1	1.3	.	.	.
Cc1cc2c(c(=O)n1C1CC1)C(c1cccc(Cl)c1)C(C#N)=C(N)O2 (centres undefined)	1.2	-0.8	1.5	+	0.8	27.7	7.8	-0.9	7.0
CCC(C)NC(=O)c1nc2c(nnn2Cc2ccccc2Cl)c(=O)[nH]1 (centres undefined)	7.2	3.7	-1.7	16.3	-13.1	5.2	.	.	.
C#CCOCCOCCOCCNc1nc(N2CCN(C(=O)CCCCCCCCCCNC(=O)[C@H]([C@@H](C)CC)n3cc(CCCCCN)nn3)CC2)nc(N2CCN(C(=O)CCCCCCCCCCNC(=O)[C@H](CCCCN)n3cc(CCCC(=O)O)nn3)CC2)n1	15.1	-0.5	26.8	-0.3	-4.0	5.0	.	.	.
OC1(c2ccccc2)CNCCc2ccccc21 (centres undefined)	-0.7	-1.3	3.4	6.1	-1.1	1.0	.	.	.
O=C(Nc1nc(-c2cc(Cl)sc2Cl)cs1)c1ccc(Br)s1	-8.6	-6.7	4.7	-1.9	3.2	0.5	.	.	.
CN=C1NN=C(c2cc(C)n(-c3ccc(Cl)cc3)c2C)CS1	8.8	8.8	28.8	15.4	-0.6	6.1	.	.	.
CCOC(=O)c1sc(NN=C(C(=O)OC)C(=O)OC)c(C(=O)OCC)c1C	2.0	6.8	-6.8	42.8*	-10.1	25.1	11.3	33.8	4.0
Cc1ccn2c(NC3CCCCC3)c(-c3cccc(-c4cccc(Cl)c4)c3)nc2c1	17.1*	0.6	15.3	43.6*	2.3	11.5	11.3	-40.0	-3.8
COc1ccc2c(-c3cc4ccc(OCc5ccc(F)cc5)cc4oc3=O)cc(=O)oc2c1	-2.8	6.7	13.6	78.4*	-1.0	4.7	15.5	-42.9	17.6
CCc1ccccc1NC(=O)N1CCCC(CCC(=O)N(C)CCc2ccccn2)C1 (centres undefined)	-1.8	-0.6	2.5	36.3*	-2.3	24.6	-8.6	-10.9	-7.5
OCCN1CCN(c2nccn3ccnc23)CC1	.	.	-1.7	3.9	-4.7	-0.2	.	.	.
